Measured values gathered from unrelated publications.
Read-out: cell growth or viability

COc1cc2[nH]cc(C(=O)C(C#N)=Cc3cn(C)c4ccccc34)c2cc1OC — IC50 (MIA PaCa-2; MTT; 48 h): 15.6 µM
O=C(CSc1nc2ccccc2s1)N/N=C/c1ccc(OCC(=O)Nc2ccc([N+](=O)[O-])cc2)cc1 — IC50 (LN-229; MTS; 72 h): 4.39 µM
COc1ccc2c(C(=O)C(C#N)=Cc3cn(Cc4ccc(Cl)cc4)c4ccccc34)c[nH]c2c1 — IC50 (MIA PaCa-2; MTT; 48 h): 7.9 µM
O=C(NO)c1ccc(Cn2cnc3c(Nc4ccc(Cl)cc4)ncnc32)cc1 — IC50 (Jurkat; MTT; 72 h): 0.91 µM
C=C1C[C@@]23CC[C@H]4[C@@](C)(CCC[C@@]4(C)C(=O)O)[C@@H]2CC[C@@H]1C3 — IC50 (T47D; MTT; 75 h): 150 µM
COc1ccc(C=NNC(=O)c2cc(-c3ccccc3)n(-c3ccc(S(N)(=O)=O)cc3)n2)cc1OC — IC50 (PaCa-2; fluorescence; 48 h): 20.5 µM
COc1ccc(Nc2ncnc3c2ncn3Cc2ccc(C(=O)Nc3ccccc3N)cc2)cc1 — IC50 (Jurkat; MTT; 72 h): 9.74 µM
NS(=O)(=O)c1ccc(-n2nc(C(=O)NN=Cc3ccccc3O)cc2-c2ccccc2)cc1 — IC50 (PaCa-2; fluorescence; 48 h): 10.9 µM
Clc1ccc(-c2cc(CNc3cccc4cccnc34)on2)c(Cl)c1 — IC50 (LN-229; MTS; 72 h): 54.4 µM
Cc1ncsc1-c1ccc([C@H](C)NC(=O)[C@@H]2C[C@@H](O)CN2C(=O)[C@@H](NC(=O)CCCCCCCS(=O)(=O)NC(=O)c2nc(N3CCc4cccc(C(=O)Nc5nc6ccccc6s5)c4C3)ccc2-c2cnn(CC34CC5CC(CC(C5)C3)C4)c2C)C(C)(C)C)cc1 — IC50 (MOLT-4; MTS; 48 h): 0.0037 µM
COc1cc([C@@H]2c3cc4c(cc3[C@@H](O[C@@H]3O[C@@H]5CO[C@@H](C)O[C@H]5[C@H](O)[C@H]3O)[C@H]3COC(=O)[C@H]23)OCO4)cc(OC)c1O — IC50 (DU-145; MTT): 0.5 µM
CN(C)C(=O)c1cc2cnc(Nc3ccc(-c4ccc5c(=O)cc(N6CCOCC6)oc5c4)cc3)nc2n1C1CCCC1 — IC50 (NGP; ATP luminescence; 72 h): 0.21 µM
COc1cccc2c1C(=O)c1c(O)c3c(c(O)c1C2=O)C[C@@](O)(C(=O)CO)C[C@@H]3O[C@H]1C[C@H](N)[C@H](O)[C@H](C)O1 — IC50 (Jurkat; 96 h): 0.0339 µM
Cc1ncsc1-c1ccc([C@H](C)NC(=O)[C@@H]2C[C@@H](O)CN2C(=O)[C@@H](NC(=O)CCCCCCCCCS(=O)(=O)NC(=O)c2nc(N3CCc4cccc(C(=O)Nc5nc6ccccc6s5)c4C3)ccc2-c2cnn(CC34CC5CC(CC(C5)C3)C4)c2C)C(C)(C)C)cc1 — IC50 (MOLT-4; MTS; 48 h): 0.0119 µM
CCn1cc(C=C(C#N)C(=O)c2c[nH]c3ccc(OC)cc23)c2ccccc21 — IC50 (MIA PaCa-2; MTT; 48 h): 15.5 µM
O=c1cc(OCc2cc(-c3ccccc3)no2)c2ccccc2o1 — IC50 (LN-229; MTS; 72 h): > 100 µM
Nc1ccccc1NC(=O)c1ccc(Cn2cnc3c(Nc4ccc(Br)cc4F)ncnc32)cc1 — IC50 (MOLT-4; MTT; 72 h): 0.45 µM
O=C(CSc1nc2ccccc2s1)N/N=C/c1ccc(OCC(=O)Nc2cccc(Cl)c2)cc1 — IC50 (LN-229; MTS; 72 h): 19.6 µM
N/C(=N\O)c1ccc(-c2cc(CNc3cccc4cccnc34)on2)cc1 — IC50 (LN-229; MTS; 72 h): 15.6 µM
Cc1c(-c2ccc(N3CCc4cccc(C(=O)Nc5nc6ccccc6s5)c4C3)nc2C(=O)NCCOCCNc2cccc3c2C(=O)N(C2CCC(=O)NC2=O)C3=O)cnn1CC12CC3CC(CC(C3)C1)C2 (stereo not shown) — IC50 (MOLT-4; MTS; 48 h): 0.0214 µM
FC(F)(F)c1cc(OCc2cc(-c3ccc(Cl)cc3Cl)no2)c2ccccc2n1 — IC50 (LN-229; MTS; 72 h): > 100 µM
Cn1nnc2c(C(N)=O)ncn2c1=O — IC50 (LN-229; MTT): 6000 µM
N#Cc1ccc(-c2cc(COc3cc(C(F)(F)F)nc4ccccc34)on2)cc1 — IC50 (LN-229; MTS; 72 h): 23.9 µM
COC(=O)c1cc(C(C)=NNc2nc(-c3cccc4cc[nH]c34)cs2)ccc1O — IC50 (T47D; MTT; 96 h): 20.8 µM
CCNC(=O)c1nc(N2CCc3cccc(C(=O)Nc4nc5ccccc5s4)c3C2)ccc1-c1cnn(CC23CC4CC(CC(C4)C2)C3)c1C — IC50 (MOLT-4; MTS; 48 h): 0.481 µM
NS(=O)(=O)c1ccc(-n2nc(-c3nnc(S)o3)cc2-c2ccccc2)cc1 — IC50 (PaCa-2; fluorescence; 48 h): 34.2 µM
Nc1ccccc1NC(=O)c1ccc(Cn2cnc3c(Nc4ccc(Cl)cc4)ncnc32)cc1 — IC50 (MOLT-4; MTT; 72 h): 0.49 µM
Cc1ncsc1-c1ccc([C@H](C)NC(=O)[C@@H]2C[C@@H](O)CN2C(=O)[C@@H](NC(=O)CN2CCN(c3cc(-c4ccccc4O)nnc3N)CC2)C(C)(C)C)cc1 — IC50 (LNCaP; ATP luminescence; 7 days): 0.0153 µM
Cc1nc(Nc2ncc(C(=O)Nc3c(C)cccc3Cl)s2)cc(N2CC[C@H](O)C2)n1 — IC50 (SU-DHL-2; ATP luminescence; 72 h): > 10 µM
COc1ccc(Nc2ncnc3c2ncn3Cc2ccc(C(=O)NO)cc2)cc1 — IC50 (Jurkat; MTT; 72 h): 0.7 µM
Cc1c(-c2ccc(N3CCc4cccc(C(=O)Nc5nc6ccccc6s5)c4C3)nc2C(=O)O)cnn1CC12CC3CC(C1)CC(C(=O)NCCCCCCCCNc1cccc4c1C(=O)N(C1CCC(=O)NC1=O)C4=O)(C3)C2 (stereo not shown) — IC50 (MOLT-4; MTS; 48 h): 0.0041 µM
O=c1cc(OCc2cc(-c3ccccn3)no2)c2ccccc2o1 — IC50 (LN-229; MTS; 72 h): > 100 µM
O=C(CSc1nc2ccccc2s1)N/N=C/c1ccc(OCC(=O)Nc2cccc(Br)c2)cc1 — IC50 (LN-229; MTS; 72 h): 65.5 µM
NS(=O)(=O)c1ccc(-n2nc(C(=O)NN=Cc3ccc(O)cc3)cc2-c2ccccc2)cc1 — IC50 (PaCa-2; fluorescence; 48 h): 8.53 µM
Cc1c(-c2ccc(N3CCc4cccc(C(=O)Nc5nc6ccccc6s5)c4C3)nc2C(=O)NCCOCCOCCOCCO)cnn1CC12CC3CC(CC(C3)C1)C2 — IC50 (MOLT-4; MTS; 48 h): 0.0169 µM
N#Cc1ccc(-c2cc(COc3cc(=O)oc4ccccc34)on2)cc1 — IC50 (LN-229; MTS; 72 h): > 100 µM
CC(=NNC(=O)c1cc(-c2ccccc2)n(-c2ccc(S(N)(=O)=O)cc2)n1)c1ccc(C)cc1 — IC50 (PaCa-2; fluorescence; 48 h): 11.5 µM
FC(F)(F)c1ccc(-c2cc(COc3cc(C(F)(F)F)nc4ccccc34)on2)cc1 — IC50 (LN-229; MTS; 72 h): > 100 µM
COc1cc(C=NNC(=O)c2cc(-c3ccccc3)n(-c3ccc(S(N)(=O)=O)cc3)n2)cc(OC)c1OC — IC50 (PaCa-2; fluorescence; 48 h): 22 µM
Cc1c(-c2ccc(N3CCc4cccc(C(=O)Nc5nc6ccccc6s5)c4C3)nc2C(=O)NCCCCNc2cccc3c2C(=O)N(C2CCC(=O)NC2=O)C3=O)cnn1CC12CC3CC(CC(C3)C1)C2 (stereo not shown) — IC50 (MOLT-4; MTS; 48 h): 0.126 µM
COc1ccc2[nH]cc(C(=O)C(C#N)=Cc3cn(C)c4ccccc34)c2c1 — IC50 (MIA PaCa-2; MTT; 48 h): 4.5 µM
CN(C)c1ccc(Nc2nc(-c3ccncc3)nc3c2CC(N)CC3)cc1 (stereo not shown) — IC50 (DU-145; MTT): 11.5 µM
CCn1cc(/C=C(\C#N)C(=O)c2c[nH]c3ccccc23)c2ccccc21 — IC50 (MIA PaCa-2; MTT; 48 h): > 40 µM
Nc1nnc(-c2ccccc2O)cc1N1CC2CCC(C1)N2c1ccnc(F)c1 — IC50 (LNCaP; ATP luminescence; 7 days): > 1 µM
COc1ccc(C=C(C#N)C(=O)c2c[nH]c3ccccc23)cc1 — IC50 (MIA PaCa-2; MTT; 48 h): 15.4 µM
Cc1ncsc1-c1ccc([C@H](C)NC(=O)[C@@H]2C[C@@H](O)CN2C(=O)[C@@H](NC(=O)CCCCCCCCCCS(=O)(=O)NC(=O)c2nc(N3CCc4cccc(C(=O)Nc5nc6ccccc6s5)c4C3)ccc2-c2cnn(CC34CC5CC(CC(C5)C3)C4)c2C)C(C)(C)C)cc1 — IC50 (MOLT-4; MTS; 48 h): 0.0341 µM
